Test results taken from ChEMBL document CHEMBL1125226, “Antineoplastic activity of didemnin congeners: nordidemnin and modified chain analogues” (1991).
Converted amounts (≈) assume the structure as drawn.

How the values were obtained:
L1210 [1] = assay: In vitro cytostatic activity determined on L1210 leukemia cells at 48 hours.; format: functional; conditions: Mus musculus, L1210, 48 h; read-out: ID50 (the source's name)
Procedure, shortened: (§1)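 Log-phase L1210 cells were seeded at 0.8 × 10⁵ cells/mL in RPMI 1640 with 20% heat-inactivated horse serum, 2 mmol/L L-glutamine, streptomycin and penicillin. Drugs in ethanol (0.5% final) were tested at several concentrations.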

P388 [2] = assay: Antitumor activity against P388 Leukemia from CDF1 female mice evaluated as Median survival time of treated mice at a dose of 0.75 mg/kg/day; format: functional, Mus musculus
Procedure, shortened: (§2)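 CDF1 female mice (BALB/c × DBA/2) inoculated ip with 10⁶ P388 cells on day 0. Drug given ip in 2% methanol on days 1, 5 and 9. Ten mice per dose group, with a larger control group. Body weight and survival were recorded on days 1 and 5, with toxicity taken as survivors on day 5. Mortality was followed for 30 days to give median survival time.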

B16 [3] = assay: Antitumor activity against B16 melanoma from B6 D2 F1 female mice as Median survival time of treated mice at a dose of 0.25 mg/kg/day (repeated ip injections, day 1-9); format: functional, Mus musculus; conditions: route intraperitoneal
Procedure, shortened: (§3)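 B16 melanoma homogenate (1 g tumor in 9 mL 0.9% saline), 0.5 mL implanted ip on day 0 in B6D2F1 female mice (C57BL/6 ♀ × DBA/2 ♂). Treatment ip once daily from day 1 to day 9. Toxicity scored as survivors on day 5. Median survival recorded and T/C computed as treated/control median survival, ≥125% significant.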

P388 [4] = assay: Antitumor activity against P388 Leukemia from CDF1 female mice evaluated as the number of survivors on day 5 at a dose of 0.03 mg/kg/day; format: functional, Mus musculus; procedure, shortened: as §2
L1210 [5] = assay: Antitumor activity against L1210 Lymphoid Leukemia from CDF1 female mice (T/C) as median survival time of treated mice (T) over that of control mice (C) at a dose of 0.25 mg/kg/day; format: functional, Mus musculus
Procedure, shortened: (§4)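 L1210 leukemia, 10⁵ cells ip on day 0 into CDF1 female mice (BALB/c ♀ × DBA/2 ♂). Drug in 2% methanol given ip on days 1, 5 and 9, 10 mice per group. Survivors and body weight recorded on days 1 and 5, with toxicity as survivors on day 5. Deaths followed for 30 days. T/C = treated/control median survival time, significant at ≥125%.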

P388 [6] = assay: Median survival time of treated mice at a dose of 1 mg/kg/day; format: functional, Mus musculus
P388 [7] = assay: Antitumor activity against P388 Leukemia from CDF1 female mice evaluated as the number of survivors on day 5 at a dose of 0.06 mg/kg/day; format: functional, Mus musculus; procedure, shortened: as §2
B16 [8] = assay: Antitumor activity against B16 melanoma from B6 D2 F1 female mice as average weight change of animals between day 1 and day 5 after tumor implementation at a dose of 0.06 mg/kg/day (repeated ip injections, day 1-9); format: functional, Mus musculus; conditions: route intraperitoneal
Procedure, shortened: (§5)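 B6D2F1 female mice (C57BL/6 × DBA/2) were implanted ip on day 0 with 0.5 mL of B16 suspension (1 g tumor homogenized in 9 mL 0.9% saline). Ip treatment was given once daily, day 1 to day 9. Body weight was recorded on days 1 and 5 after implantation, and the mean change per group was reported.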

B16 [9] = assay: Antitumor activity against B16 melanoma from B6 D2 F1 female mice evaluated as Median survival time of treated mice at a dose of 0.06 mg/kg/day (repeated ip injections, day 1-9); format: functional, Mus musculus; conditions: route intraperitoneal; procedure, shortened: as §3
L1210 [10] = assay: Antitumor activity against L1210 Lymphoid Leukemia from CDF1 female mice evaluated as the number of survivors on day 5 at a dose of 0.25 mg/kg/day; format: functional, Mus musculus; procedure, shortened: as §4
P388 [11] = assay: Antitumor activity against P388 Leukemia from CDF1 female mice evaluated as Median survival time of treated mice at a dose of 0.50 mg/kg/day; format: functional, Mus musculus; procedure, shortened: as §2
L1210 [12] = assay: In vitro cytostatic activity determined on L1210 leukemia cells at 24 hours.; format: functional; conditions: Mus musculus, L1210, 24 h; read-out: ID50 (the source's name); procedure, shortened: as §1
B16 [13] = assay: Antitumor activity against B16 melanoma from B6 D2 F1 female mice evaluated as the number of survivors on day 5 at a dose of 0.06 mg/kg/day; format: functional, Mus musculus
Procedure, shortened: (§6)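 B6D2F1 female mice (C57BL/6 ♀ × DBA/2 ♂) implanted ip on day 0 with 0.5 mL of B16 tumor suspension (1 g homogenized in 9 mL 0.9% saline). Dosing ip on days 1, 5 and 9. Day-5 survivors give toxicity. Median survival of treated vs control mice gives T/C%, with ≥125% significant.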

L1210 [14] = assay: Antitumor activity against L1210 Lymphoid Leukemia from CDF1 female mice as the number of survivors on day 5 at a dose of 1.0 mg/kg/day; format: functional, Mus musculus; procedure, shortened: as §4
B16 [15] = assay: Antitumor activity against B16 melanoma from B6 D2 F1 female mice evaluated as the number of survivors on day 5 at a dose of 0.25 mg/kg/day; format: functional, Mus musculus; procedure, shortened: as §6
P388 [16] = assay: Antitumor activity against P388 Leukemia from CDF1 female mice evaluated as Median survival time of treated mice at a dose of 0.06 mg/kg/day; format: functional, Mus musculus
Procedure, shortened: (§7)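 CDF1 female mice (BALB/c ♀ × DBA/2 ♂) given 10⁶ P388 cells ip on day 0. Drug in 2% methanol given ip on days 1, 5 and 9, 10 mice per group and more controls. Toxicity is survivors on day 5, with weight change between days 1 and 5. Mortality followed 30 days. T/C% is treated over control median survival (NCI method), significant at ≥125%.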

B16 [17] = assay: Antitumor activity against B16 melanoma from B6 D2 F1 female mice(T/C) was evaluated from the median survival time of treated mice (T) over that of control mice (C) at a dose of 0.50 mg/kg/day; format: functional, Mus musculus; procedure, shortened: as §6
P388 [18] = assay: Antitumor activity against P388 Leukemia from CDF1 female mice evaluated as Median survival time of treated mice at a dose of 0.25 mg/kg/day; format: functional, Mus musculus; procedure, shortened: as §2
B16 [19] = assay: Antitumor activity against B16 melanoma from B6 D2 F1 female mice evaluated as Median survival time of treated mice at a dose of 0.25 mg/kg/day; format: functional, Mus musculus; procedure, shortened: as §6
B16 [20] = assay: Antitumor activity against B16 melanoma from B6 D2 F1 female mice evaluated as the number of survivors on day 5 at a dose of 0.03 mg/kg/day (repeated ip injections, day 1-9); format: functional, Mus musculus; conditions: route intraperitoneal; procedure, shortened: as §3
B16 [21] = assay: Antitumor activity against B16 melanoma from B6 D2 F1 female mice evaluated as the number of survivors on day 5 at a dose of 0.25 mg/kg/day (repeated ip injections, day 1-9); format: functional, Mus musculus; conditions: route intraperitoneal; procedure, shortened: as §3
P388 [22] = assay: Antitumor activity against P388 Leukemia from CDF1 female mice evaluated as Median survival time of treated mice at a dose of 0.03 mg/kg/day; format: functional, Mus musculus; procedure, shortened: as §7
B16 [23] = assay: Antitumor activity against B16 melanoma from B6 D2 F1 female mice as average weight change of animals between day 1 and day 5 after tumor implementation at a dose of 0.25 mg/kg/day (repeated ip injections, day 1-9); format: functional, Mus musculus; conditions: route intraperitoneal; procedure, shortened: as §5
P388 [24] = assay: Antitumor activity (T/C) was evaluated from the median survival time of treated mice (T) over that of control mice (C) at a dose of 0.25 mg/kg/day; format: functional, Mus musculus; procedure, shortened: as §7
P388 [25] = assay: Antitumor activity against P388 Leukemia from CDF1 female mice evaluated as Median survival time of treated mice at a dose of 0.12 mg/kg/day; format: functional, Mus musculus; procedure, shortened: as §7
B16 [26] = assay: Antitumor activity against B16 melanoma from B6 D2 F1 female mice(T/C) as median survival time of treated mice (T) over that of control mice (C) at a dose of 0.03 mg/kg/day (repeated ip injections, day 1-9); format: functional, Mus musculus; conditions: route intraperitoneal; procedure, shortened: as §3

In the case of `COc1ccc(C[C@H]2C(=O)O[C@H](C)[C@H](NC(=O)[C@@H](CC(C)C)N(C)C(=O)C3CCCN3C(=O)[C@@H](C)O)C(=O)NC(C(C)C)[C@H](O)CC(=O)O[C@@H](C(C)C)C(=O)[C@H](C)C(=O)N[C@@H](CC(C)C)C(=O)N3CCC[C@H]3C(=O)N2C)cc1` (stereo partly specified) [NORDIDEMNIN], the IC50 (L1210 [1]) is reported as 1.9 ng/mL (≈ 1.73 nM), the “median survival time, days” value (P388 [2]) is reported as 19.4 and the “median survival time, days” value (B16 [3]) is reported as 29.8. For the same compound, the Toxicity (P388 [4]) was 1, the T/C (L1210 [5]) was 111% and the “median survival time, days” value (P388 [6]) was 19.9. The Toxicity (P388 [7]) was 1, the Body weight change (B16 [8]) was -0.3 g and the “median survival time, days” value (B16 [9]) was 27.8. The Toxicity (L1210 [10]) was 1, the “median survival time, days” value (P388 [11]) was 17.9 and the IC50 (L1210 [12]) was 3.6 ng/mL (≈ 3.28 nM). The Toxicity (B16 [13]) was 1, the Toxicity (L1210 [14]) was 1 and the Toxicity (B16 [15]) was 1. The “median survival time, days” value (P388 [16]) was 13.6, the T/C (B16 [17]) was 147% and the “median survival time, days” value (P388 [18]) was 15.7. For the same compound, the “median survival time, days” value (B16 [19]) was 27, the Toxicity (B16 [20]) was 0.9 and the Toxicity (B16 [21]) was 1. The “median survival time, days” value (P388 [22]) was 12.4, the Body weight change (B16 [23]) was -2.1 g and the T/C (P388 [24]) was 142%. The “median survival time, days” value (P388 [25]) was 14.7 and the T/C (B16 [26]) was 139%.
